{"source": "the RNAGym collection of RNA variant scans (doi:10.1002/anie.201605470)", "parents": {"B1": {"name": "Osa-1-4 twister ribozyme (parent)", "chain": "CCGCCUAACACUGCCAAUGCCGGUCCCAAGCCCGGAUAAAAGUGGAGGGGGCGG"}}}
{"variants_of": "B1", "test": "self-cleavage, relative activity (ratio to wild type); higher = more cleavage; co-transcriptional", "summary_of_the_method": "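The 48 positions downstream of the cleavage site in a 54-nucleotide Oryza sativa twister ribozyme template were synthesised at 97 % wild-type base and 1 % of each other base. The template was transcribed in vitro at 37 °C for 2 h, with self-cleavage allowed during transcription. Reads with or without upstream sequence after deep sequencing marked cleavage status, and relative activity is fraction cleaved normalised to wild type.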"}
{"variant": "CCGCCUUACACUGCCAAUGGCGGUCCCAAGCCCGGAUAAAAGUGGAGGGGGCGG", "note": "[A7U C20G]", "self-cleavage": 0.11}
{"variant": "CCGCCUUACACUGCCAAUGACGGUCCCAAGCCCGGAUAAAAGUGGAGGGGGCGG", "note": "[A7U C20A]", "self-cleavage": 0.06}
{"variant": "CCGCCUUACACUGCCAAUGUCGGUCCCAAGCCCGGAUAAAAGUGGAGGGGGCGG", "note": "[A7U C20U]", "self-cleavage": 0.09}
{"variant": "CCGCCUGACACUGCCAAUGCCGGUCCCAAGCCCGGAUAAAAGUGGAGGUGGCGG", "note": "[A7G G49U]", "self-cleavage": 0.05}
{"variant": "CCGCCUGACACUGCCAAUGCCGGUCCCAAGCCCGGAUAAAAGUGGAGGAGGCGG", "note": "[A7G G49A]", "self-cleavage": 0.07}
{"variant": "CCGCCUGACACUGCCAAUGCCGGUCCCAAGCCCGGAUAAAAGUGGAGGCGGCGG", "note": "[A7G G49C]", "self-cleavage": 0.05}
{"variant": "CCGCCUGACACUGCCAAUGCCGGUCCCAAGCCCGGAUAAAAGAGGAGGGGGCGG", "note": "[A7G U43A]", "self-cleavage": 0.2}
{"variant": "CCGCCUGACACUGCCAAUGCCGGUCCCAAGCCCGGAUAAAAGGGGAGGGGGCGG", "note": "[A7G U43G]", "self-cleavage": 0.11}
{"variant": "CCGCCUGACACUGCCAAUGCCGGUCCCAAGCCCGGAUAAAAGCGGAGGGGGCGG", "note": "[A7G U43C]", "self-cleavage": 0.12}
{"variant": "CCGCCUUCCACUGCCAAUGCCGGUCCCAAGCCCGGAUAAAAGUGGAGGGGGCGG", "note": "[A7U A8C]", "self-cleavage": 0.02}
{"variant": "CCGCCUUUCACUGCCAAUGCCGGUCCCAAGCCCGGAUAAAAGUGGAGGGGGCGG", "note": "[A7U A8U]", "self-cleavage": 0.07}
{"variant": "CCGCCUUGCACUGCCAAUGCCGGUCCCAAGCCCGGAUAAAAGUGGAGGGGGCGG", "note": "[A7U A8G]", "self-cleavage": 0.09}
{"variant": "CCGCCUGACACUGCCAAUGCCGGUCCCAAGCCCGGACAAAAGUGGAGGGGGCGG", "note": "[A7G U37C]", "self-cleavage": 0.46}
{"variant": "CCGCCUGACACUGCCAAUGCCGGUCCCAAGCCCGGAAAAAAGUGGAGGGGGCGG", "note": "[A7G U37A]", "self-cleavage": 0.27}
{"variant": "CCGCCUGACACUGCCAAUGCCGGUCCCAAGCCCGGAGAAAAGUGGAGGGGGCGG", "note": "[A7G U37G]", "self-cleavage": 0.58}
{"variant": "CCGCCUGACACAGCCAAUGCCGGUCCCAAGCCCGGAUAAAAGUGGAGGGGGCGG", "note": "[A7G U12A]", "self-cleavage": 0.16}
{"variant": "CCGCCUGACACGGCCAAUGCCGGUCCCAAGCCCGGAUAAAAGUGGAGGGGGCGG", "note": "[A7G U12G]", "self-cleavage": 0.12}
{"variant": "CCGCCUGACACCGCCAAUGCCGGUCCCAAGCCCGGAUAAAAGUGGAGGGGGCGG", "note": "[A7G U12C]", "self-cleavage": 0.1}
{"variant": "CCGCCUGACACUGCCAAUGCCUGUCCCAAGCCCGGAUAAAAGUGGAGGGGGCGG", "note": "[A7G G22U]", "self-cleavage": 0.1}
{"variant": "CCGCCUGACACUGCCAAUGCCCGUCCCAAGCCCGGAUAAAAGUGGAGGGGGCGG", "note": "[A7G G22C]", "self-cleavage": 0.08}
{"variant": "CCGCCUGACACUGCCAAUGCCAGUCCCAAGCCCGGAUAAAAGUGGAGGGGGCGG", "note": "[A7G G22A]", "self-cleavage": 0.18}
{"variant": "CCGCCUGACACUGCCAAUGCCGGUCCCAAGCCCGCAUAAAAGUGGAGGGGGCGG", "note": "[A7G G35C]", "self-cleavage": 0.1}
{"variant": "CCGCCUGACACUGCCAAUGCCGGUCCCAAGCCCGAAUAAAAGUGGAGGGGGCGG", "note": "[A7G G35A]", "self-cleavage": 0.31}
{"variant": "CCGCCUGACACUGCCAAUGCCGGUCCCAAGCCCGUAUAAAAGUGGAGGGGGCGG", "note": "[A7G G35U]", "self-cleavage": 0.2}
{"variant": "CCGCCUUACAAUGCCAAUGCCGGUCCCAAGCCCGGAUAAAAGUGGAGGGGGCGG", "note": "[A7U C11A]", "self-cleavage": 0.08}
{"variant": "CCGCCUUACAGUGCCAAUGCCGGUCCCAAGCCCGGAUAAAAGUGGAGGGGGCGG", "note": "[A7U C11G]", "self-cleavage": 0.06}
{"variant": "CCGCCUUACAUUGCCAAUGCCGGUCCCAAGCCCGGAUAAAAGUGGAGGGGGCGG", "note": "[A7U C11U]", "self-cleavage": 0.05}
{"variant": "CCGCCUGACACUGCCAAAGCCGGUCCCAAGCCCGGAUAAAAGUGGAGGGGGCGG", "note": "[A7G U18A]", "self-cleavage": 0.38}
{"variant": "CCGCCUGACACUGCCAAGGCCGGUCCCAAGCCCGGAUAAAAGUGGAGGGGGCGG", "note": "[A7G U18G]", "self-cleavage": 0.49}
{"variant": "CCGCCUGACACUGCCAACGCCGGUCCCAAGCCCGGAUAAAAGUGGAGGGGGCGG", "note": "[A7G U18C]", "self-cleavage": 0.25}
{"variant": "CCGCCUGACACUGCCAAUGCCGGUCCCAAGCCCGGAUAAAAGUGGAGGGUGCGG", "note": "[A7G G50U]", "self-cleavage": 0.16}
{"variant": "CCGCCUGACACUGCCAAUGCCGGUCCCAAGCCCGGAUAAAAGUGGAGGGAGCGG", "note": "[A7G G50A]", "self-cleavage": 0.17}
{"variant": "CCGCCUGACACUGCCAAUGCCGGUCCCAAGCCCGGAUAAAAGUGGAGGGCGCGG", "note": "[A7G G50C]", "self-cleavage": 0.16}
{"variant": "CCGCCUGACACUGCCAAUGCCGGUCCCAAGCCCGGAUAAAAGUGGAGGGGGCGU", "note": "[A7G G54U]", "self-cleavage": 0.36}
{"variant": "CCGCCUGACACUGCCAAUGCCGGUCCCAAGCCCGGAUAAAAGUGGAGGGGGCGC", "note": "[A7G G54C]", "self-cleavage": 0.17}
{"variant": "CCGCCUGACACUGCCAAUGCCGGUCCCAAGCCCGGAUAAAAGUGGAGGGGGCGA", "note": "[A7G G54A]", "self-cleavage": 0.19}
{"variant": "CCGCCUGACACUGCCAAUGCCGGUCCCAAGCCCGGAUAAAAGUGGAGGGGGCUG", "note": "[A7G G53U]", "self-cleavage": 0.1}
{"variant": "CCGCCUGACACUGCCAAUGCCGGUCCCAAGCCCGGAUAAAAGUGGAGGGGGCCG", "note": "[A7G G53C]", "self-cleavage": 0.06}
{"variant": "CCGCCUGACACUGCCAAUGCCGGUCCCAAGCCCGGAUAAAAGUGGAGGGGGCAG", "note": "[A7G G53A]", "self-cleavage": 0.16}
{"variant": "CCGCCUUACACUGCCAAUGCCGGUCCCAAGCCCGGAUAAAAGUGGAGGGGGCGG", "note": "[A7U]", "self-cleavage": 0.07}
{"variant": "CCGCCUGACACUGCCAAUGCCGGUCCCAAGCCAGGAUAAAAGUGGAGGGGGCGG", "note": "[A7G C33A]", "self-cleavage": 0.07}
{"variant": "CCGCCUGACACUGCCAAUGCCGGUCCCAAGCCGGGAUAAAAGUGGAGGGGGCGG", "note": "[A7G C33G]", "self-cleavage": 0.03}
{"variant": "CCGCCUGACACUGCCAAUGCCGGUCCCAAGCCUGGAUAAAAGUGGAGGGGGCGG", "note": "[A7G C33U]", "self-cleavage": 0.13}
{"variant": "CCGCCUUACACUGUCAAUGCCGGUCCCAAGCCCGGAUAAAAGUGGAGGGGGCGG", "note": "[A7U C14U]", "self-cleavage": 0.07}
{"variant": "CCGCCUUACACUGACAAUGCCGGUCCCAAGCCCGGAUAAAAGUGGAGGGGGCGG", "note": "[A7U C14A]", "self-cleavage": 0.03}
{"variant": "CCGCCUUACACUGGCAAUGCCGGUCCCAAGCCCGGAUAAAAGUGGAGGGGGCGG", "note": "[A7U C14G]", "self-cleavage": 0.23}
{"variant": "CCGCCUGACACUGCCAAUGCCGCUCCCAAGCCCGGAUAAAAGUGGAGGGGGCGG", "note": "[A7G G23C]", "self-cleavage": 0.06}
{"variant": "CCGCCUGACACUGCCAAUGCCGAUCCCAAGCCCGGAUAAAAGUGGAGGGGGCGG", "note": "[A7G G23A]", "self-cleavage": 0.14}
